High-throughput results from PubChem BioAssay.
DENV2 CPE: protects cells from dengue virus 2 cytopathic effect; CPE inhibition, % at 9.99 µM; DENV2-infected cells, cytopathic effect rescue, plate reader; 1.7% of 350,000 active; in the data active = CPE inhibition above about 20%, passing the limit was not always enough; tested in BHK-21 cells
FN deposit inh: fibronectin deposition inhibition; AH1F fibroblasts, Alexa488-fibronectin deposition fluorescence, overnight; inhibition, % at 12.6 µM; 0.086% of 350,000 active; AID 743247;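 active = mean inhibition across replicates of 30% or more, regardless of how many single replicates reach that level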
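Material: AH1F fibroblast monolayer depositing Alexa488-labelled fibronectin into matrix | Input: 10000 AH1F cells/well | Medium: DMEM plus 2% serum, read in PBS | Reagent: Alexa488-fibronectin, 24 nM final in well | Compound dosing: One dose per compound, pinned | Schedule: 1 h adhesion, overnight exposure | Measured by: Fluorescence at 485 nm excitation, 525 nm emission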
PglD DTNB: blocks C. jejuni PglD acetyltransferase activity; purified PglD enzyme, DTNB colorimetric CoA detection; inhibition, % at 12.5 µM; 0.098% of 360,000 active; in the data active = inhibition above about 16%, passing the limit was not always enough
PGC1a acetyl inh: modulators of PGC1a acetylation; U2OS PGC1a acetylation, AlphaScreen anti-acetyl-lysine; with virally co-expressed GCN5 acetyltransferase; inhibition, % at 15.6 µM; 0.17% of 350,000 active; AID 651687;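 active = every replicate shows inhibition of at least 40%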
rRNA inh HTS: inhibitors of bacterial rRNA selective over humanized ribosomes; E. coli WT GFP vs humanized-ribosome RFP mutants, fluorescence, 24 h; stronger effect = lower value; DMSO median 0, no signal -100; GFP signal change (wild-type ribosome), % (no concentration beside the values); 1.6% of 350,000 active; AID 720706;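 active = significant combined selectivity score with lowered wild-type GFP, culture density cut under 30%, mutant RFP and density less affected; inactive = any of these conditions unmet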
Env fusion inh: blocks HIV Env-driven cell-cell fusion; AID 651610; inhibition, % at 12.3 µM; 1.1% of 360,000 active; HeLa-JRFL Env/CEM21 cell fusion, luciferase;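 active = mean replicate inhibition score of at least 50 and every replicate individually at or above 50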
A number is an active result; . = inactive; ? = inconclusive; / = no result given; ! = not active in a repeat; [ ] = remark or other dose. In the library only some 3.5% were active in any assay of this set; here they are far more common.

SMILES | DENV2 CPE | FN deposit inh | PglD DTNB | PGC1a acetyl inh | rRNA inh HTS | Env fusion inh
O=C(C[C@H]1C[C@H]2c3cc(NC(=O)NC4CCCCC4)ccc3O[C@H]2[C@H](CO)O1)NCC(F)(F)F | 48.7 | / | . | . | . | .
CC(C)[C@H]1CCc2cnnn2COC[C@@H](c2ccccc2)NC1=O | / | . | / | / | . | /
COc1ccc(S(=O)(=O)Nc2ccc3c(c2)CC(=O)N([C@H](C)CO)C[C@H](C)[C@@H](CN(C)CC2CCCCC2)O3)cc1 | . | / | . | . | . | .
CN1C(=O)c2cc(NC(=O)c3cccs3)ccc2OC[C@@H]2O[C@@H](CC(=O)NCCN3CCCCC3)CC[C@@H]21 | . | . | . | . | . | .
C[C@@H]1CN([C@H](C)CO)C(=O)c2cc(NC(=O)CCCN(C)C)ccc2O[C@H]1CN(C)Cc1ccc(C(F)(F)F)cc1 | . | / | . | . | . | .
COCC(=O)N1[C@H](CO)[C@H]2c3ccccc3NC[C@H]21 | 32 | . | . | . | . | /
Cn1c(=O)oc2cc(S(=O)(=O)NCc3ccncc3)ccc21 | / | . | . | . | / | 100
CCC(=O)Nc1ccc2c(c1)C(=O)N(C)C[C@@H](OC)[C@@H](C)CN(C(=O)COC)[C@H](C)CO2 | 22 | . | . | . | . | /
COc1ccccc1S(=O)(=O)N[C@@H]1CC[C@@H](CCNC(=O)C2CCCC2)O[C@@H]1CO | 20 | . | . | . | . | .
CN1C(=O)C2(c3ccccc31)N(C)CC(c1ccccn1)C21SC(=S)N(Cc2ccco2)C1=O (centres undefined) | / | . | . | / | / | .
O=C(CC1CC1)N[C@H]1CC[C@@H](CCNS(=O)(=O)c2ccc(Cl)cc2)O[C@@H]1CO | . | . | . | 67 | . | .
CC(C)NC(=O)N(C)C[C@@H]1Oc2ccc(NC(=O)C3CC3)cc2CC(=O)N([C@@H](C)CO)C[C@@H]1C | . | / | . | . | . | 59[16.7 µM]
COc1ccc(S(=O)(=O)N(C)C[C@H]2Oc3ccc(NS(=O)(=O)c4ccc(C)cc4)cc3CC(=O)N([C@H](C)CO)C[C@@H]2C)cc1 | . | / | . | . | . | .
C[C@@H]1CN([C@H](C)CO)S(=O)(=O)c2ccc(C3=CCCCC3)cc2O[C@H]1CN(C)C(=O)c1ccncc1 | . | . | . | . | . | .
COc1ccc([Si](C)(C)[C@@H]2[C@@H](CCO)O[C@]3(C(=O)N(Cc4cccc(N5CCOC5=O)c4)c4ccccc43)[C@H]2C)cc1 | . | / | . | / | / | ?
O=C(Nc1ccc(OCC(=O)N2CCOCC2)cc1)c1cncc(Br)c1 | . | . | . | . | . | 57.0
C[C@@H]1CN([C@@H](C)CO)C(=O)Cc2cc(NC(=O)Nc3cccc4ccccc34)ccc2O[C@@H]1CN(C)S(=O)(=O)c1ccc(Cl)cc1 | . | . | . | . | . | .
O=C(O)COc1ccccc1C=NNc1ccc([N+](=O)[O-])cc1S(=O)(=O)Nc1ccc(Cl)cc1 | . | . | . | . | . | .
C[C@@H]1CN([C@@H](C)CO)C(=O)c2cc(NC(=O)Nc3ccccc3)ccc2O[C@@H](C)CCCCO[C@H]1CN(C)C(=O)CCCN(C)C | . | . | . | . | . | .
N#C/C(=N\Nc1ccc([N+](=O)[O-])cc1)C(=N)N1CCOCC1 | . | . | / | / | . | .
C[C@H](CO)N1C[C@H](C)[C@H](CN(C)Cc2ccc(C(=O)O)cc2)Oc2c(NS(=O)(=O)c3ccc(Cl)cc3)cccc2C1=O | . | / | . | . | . | .
C/C(=N\Nc1cccc([N+](=O)[O-])c1)c1cc2ccccc2o1 | . | . | / | / | / | .
O=C(Nc1ccc(OC(F)F)c(Cl)c1)c1cccc(OC(F)F)c1 | / | / | . | . | / | /
N#Cc1ccc(CN2CCN(C(=O)CNC(=O)Cc3cccc4ccccc34)CC2)cc1 | . | . | . | . | . | 71
COc1ccccc1NCC(=O)NNC(C)C(=O)Nc1cccc(Cl)c1 (centres undefined) | . | . | . | . | -32 | .
SMILES | DENV2 CPE | FN deposit inh | PglD DTNB | PGC1a acetyl inh | rRNA inh HTS | Env fusion inh
CCOC(=O)[C@@H]1[C@H]2COc3ccc(Br)cc3[C@@H]2N2C(=O)N(c3ccc(OC)cc3)C(=O)[C@@]12C | . | . | . | . | . | .
COCCNC(=O)[C@@H]1CCCN1S(=O)(=O)c1cccc2cccnc12 | / | . | . | . | . | .
CC1(C(=O)NCc2ccco2)Cc2c(-c3ccc(C(N)=O)cc3)ccnc2O1 (centres undefined) | 40 | . | . | . | . | .
C=CC[C@]12C=C(OC)C(=O)C(OC)=C1O[C@@H](c1ccc3c(c1)OCO3)[C@H]2C | 30.2 | / | . | . | . | /
CC(=O)OCC1=C(C(=O)O)N2C(=O)C(NC(=O)CCn3nc(C)c(Cl)c3C)C2SC1 (centres undefined) | . | 33 | / | . | . | .
Cc1ccccc1S(=O)(=O)N1C[C@@H](O)COC[C@@H]2O[C@H](CC(=O)N3CCN(C)CC3)CC[C@H]21 | . | . | . | . | . | .
Cc1ccc(S(=O)(=O)N[C@@H]2CC[C@H](CCn3cc(C4(O)CCCC4)nn3)O[C@@H]2CO)cc1 | . | . | . | . | . | .
CCOC(=O)/C(=C\Nc1cccc(OCc2ccccc2)c1)NC(=O)c1ccccc1 | . | . | / | / | / | .
COc1cc(CN(C)CC2CCCN(CCc3ccccc3F)C2)cc(Cl)c1OC (centres undefined) | . | . | . | . | . | .
COc1ccc([Si](C)(C)[C@@H]2[C@@H](CCO)O[C@]3(C(=O)N(Cc4ccc(NC(C)=O)cc4)c4ccccc43)[C@H]2C)cc1 | 20 | / | . | . | / | ?
CO[C@H]1CN(C)C(=O)c2ccc(NC(=O)Nc3ccc(C(F)(F)F)cc3)cc2OC[C@H](C)NC[C@@H]1C | 68.2 | . | / | . | . | /
CC(C)NC(=O)N(C)C[C@@H]1Oc2ccc(NC(=O)Cc3cn(C)c4ccccc34)cc2C(=O)N([C@H](C)CO)C[C@H]1C | 52 | / | 26 | . | . | /
CO[C@@H]1CN(C)C(=O)c2ccc(NS(=O)(=O)c3ccc(F)cc3)cc2OC[C@@H](C)N(C)C[C@H]1C | . | . | . | . | . | .
O=C(O)[C@H]1Cc2ccccc2CN1S(=O)(=O)c1ccc(F)cc1 | . | . | . | . | . | .
CN(C)CC(=O)N1[C@H](C#N)[C@H](c2ccc(C#CC3CCCC3)cc2)[C@@H]1CO | 31 | . | . | . | . | .
COc1ccccc1NC(=O)N(C)C[C@@H]1OCc2ccccc2-c2c(n(C)c3ccccc23)C(=O)N([C@@H](C)CO)C[C@@H]1C | . | . | . | . | . | /
Cc1ccc(CN=c2c([N+](=O)[O-])nn(-c3cccc(Cl)c3)n2O)cc1 | . | . | . | . | -24.0 | .
Cc1ccc(S(=O)(=O)N(C)C[C@H]2OCCCC[C@@H](C)Oc3ccc(NS(=O)(=O)c4ccc(Cl)cc4)cc3C(=O)N([C@H](C)CO)C[C@H]2C)cc1 | . | . | . | . | . | .
CCCCc1c(O)nc(SCC(=O)c2ccccc2)n(-c2ccccc2C)c1=O | . | . | . | . | -32 | .
